Screens: PubChem, several laboratories
NR3A LBD binder – binders of NR3A ligand-binding domain, primary screen, biophysical, differential scanning fluorimetry, uHTS. Glutamate receptor ionotropic, NMDA 3A (GRIN3A) ligand-binding domain. Tm shift relative to glycine control, % at 25 µM. NR3A LBD differential scanning fluorimetry, Tm shift; 0% = protein alone, 100% = glycine-bound protein. 340,000 tested, 2.5% active;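 active = melting temperature shift of at least 10% of the positive control shift, at one fixed dose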
SENP1 FRET inh – human SENP1 catalytic domain inhibitors, primary screen, biochemical, FRET, uHTS; 360,000 tested, 0.21% active; AID 624204, 2012; recombinant SENP1 catalytic domain, CyPet-SUMO1-YPet FRET cleavage; inhibition, % at 10 µM;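 active = inhibition at least 30% at 10 µM, raw YFP signal under a set limit, fluorescence ratio 0.5 to 1.5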;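 also: 0% = enzyme with DMSO and 100% = no enzyme wells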
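Material: hSENP1 catalytic domain, recombinant; medium: Tris pH 8 with BME, BSA, NP40 and catalase; compound: single concentration of 10 µM compound, 0.5% DMSO final; technique: FRET read of cyan and yellow fluorescence; timing: 50 min enzyme reaction, room temperature, light-protected; reagent: SFCypet-SUMO1-SFYpet substrate at 25 nM; control set: no-enzyme low, enzyme-DMSO high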
FAS-TE inh – FAS thioesterase domain inhibitors, primary screen, biochemical, fluorescence intensity, uHTS. recombinant FAS-TE, OMFH fluorogenic substrate, fluorescence endpoint. inhibition, % at 15 µM. 360,000 tested, 0.67% active. AID 602261, 2012;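 active = compounds whose normalised, plate-corrected inhibition of enzyme fluorescence in the single-dose primary screen is 50% or more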;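 also: 0% = DMSO with enzyme and 100% = substrate without enzyme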
Cardio protect – cardioprotection against H2O2-induced cell death, primary screen, uHTS, H9c2 cells, ATPLite luminescence; H9c2 cardiomyocytes, H2O2 injury protection, 2 h; 360,000 tested, 0.63% active; AID 588492, 2011; protection from H2O2 cell death, % at 20 µM;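 active = compounds giving at least 50% protection of heart cells from peroxide-induced death in the single-dose screen, raw or plate-pattern-corrected value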;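 also: 0% = DMSO wells with peroxide and 100% = DMSO wells without peroxide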
Arrestin-AP2 inh – inhibitors of beta-arrestin/AP2 binding, primary screen, biochemical, GPCR trafficking, flow cytometry | beta-arrestin 1 C-terminal peptide binding to AP2 beta2-adaptin appendage (human) | FITC-arrestin peptide / GST-AP2 beads; AP2 beta2 appendage carries R879A mutation | inhibition, % at 10 µM | 340,000 tested, 0.31% active | AID 504490, 2011;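 active = inhibition above a set limit, near 3 SD of compounds lacking own fluorescence, cut at about 54% in these data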;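 also: plate controls were DMSO wells for no effect and 5 µM unlabelled arrestin peptide for full effect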
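test system = AP2 appendage R879A on GSH beads | buffer or medium = PBS plus Tween 20 (0.05%) and BSA (0.1%) | incubation = 12 min plus 1 h, RT | detection = bead flow cytometry, FITC channel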
iPSC survival up – enhancers of single-cell hiPSC survival, primary screen, ATPlite luminescence; 100% = ROCK inhibitor wells, 0% = DMSO; survival enhancement, % at 20 µM; AID 602274, 2012; 360,000 tested, 0.044% active; in the data active = survival enhancement above about 18%;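 also: cells exposed to compounds for 16 hours before the ATP read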
Arr AP2 CP1 – inhibitors of arrestin peptide binding to AP2, confirmation, biochemical, cherry pick 1, flow cytometry beads; AID 504908, 2011; shares compounds with Arrestin-AP2 inh; GST-AP2 beads, FITC arrestin peptide binding; GST-fused beta2-adaptin appendage, R879A mutant; inhibition, % at 10 µM; 1,300 tested, 2% active;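 active = inhibition above a set limit, roughly 3 SD of non-fluorescent compound noise, cut at about 38% in these data; inactive = inhibition at or below that limit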;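 also: loss of bead fluorescence from 50 nM FITC arrestin peptide bound to appendage; 0% = negative control wells and 100% = excess unlabelled arrestin peptide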
Target sequence (P63010 whole entry, looked up, the tested form may be a part, one chain of several): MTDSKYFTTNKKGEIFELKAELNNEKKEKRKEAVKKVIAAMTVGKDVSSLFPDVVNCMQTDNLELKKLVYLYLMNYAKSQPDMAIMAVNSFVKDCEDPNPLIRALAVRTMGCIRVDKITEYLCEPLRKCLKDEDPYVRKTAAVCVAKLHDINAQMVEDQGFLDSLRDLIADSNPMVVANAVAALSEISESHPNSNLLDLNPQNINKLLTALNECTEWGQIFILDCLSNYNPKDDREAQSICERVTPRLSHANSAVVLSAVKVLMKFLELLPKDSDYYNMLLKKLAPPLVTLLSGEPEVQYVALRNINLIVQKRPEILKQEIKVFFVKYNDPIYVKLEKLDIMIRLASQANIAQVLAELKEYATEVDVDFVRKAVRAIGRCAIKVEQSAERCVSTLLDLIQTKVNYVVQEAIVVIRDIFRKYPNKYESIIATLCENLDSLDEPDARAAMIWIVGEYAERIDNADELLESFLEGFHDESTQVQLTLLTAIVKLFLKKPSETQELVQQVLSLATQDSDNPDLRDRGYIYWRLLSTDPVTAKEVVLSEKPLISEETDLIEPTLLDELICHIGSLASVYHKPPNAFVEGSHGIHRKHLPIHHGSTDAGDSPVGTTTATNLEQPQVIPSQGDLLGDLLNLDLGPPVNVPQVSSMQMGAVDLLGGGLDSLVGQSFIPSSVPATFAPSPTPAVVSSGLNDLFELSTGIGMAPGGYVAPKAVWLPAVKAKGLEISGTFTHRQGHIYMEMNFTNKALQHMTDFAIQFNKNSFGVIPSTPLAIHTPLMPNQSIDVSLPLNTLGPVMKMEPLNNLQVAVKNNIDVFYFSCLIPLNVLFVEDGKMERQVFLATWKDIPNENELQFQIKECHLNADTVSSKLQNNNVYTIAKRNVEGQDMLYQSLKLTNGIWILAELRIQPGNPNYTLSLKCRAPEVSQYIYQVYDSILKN
GST GSH counter – GST-fluorescein capture on glutathione beads, confirmation, artefact control for arrestin-AP2 inhibitor project, biochemical, cherry pick 1, flow cytometry; AID 588338, 2011; 1,300 tested, 2% active; inhibition, % at 10 µM; GST-fluorescein binding to GSH beads, fluorescence, counter-screen; shares compounds with Arrestin-AP2 inh;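 active = inhibition above 50%, about 3 SD of the inhibition seen with non-fluorescent compounds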;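 also: fluorescein maleimide labelled GST captured on 4 micron glutathione beads; higher means more loss of bead fluorescence from quenching or blocked binding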
* hit, by the source's call; nt = no result given. An excerpt weighted towards active compounds, which were near 4% of everything screened.

SMILES	NR3A LBD binder	SENP1 FRET inh	FAS-TE inh	Cardio protect	Arrestin-AP2 inh	iPSC survival up	Arr AP2 CP1	GST GSH counter
COC(=O)CSc1nc(N)nc(C)c1Br	3	-1	-7	2	56*	0	-13	-3
CCN(CC)S(=O)(=O)c1ccc2c(c1)nc(CCC(=O)Nc1cccc(C(F)(F)F)c1)n2CC	1	-17	20	-3	85*	5	1	2
COc1ccc(S(=O)(=O)N2CCOCC2)cc1NC(=O)c1ccncc1	3	-1	-5	12	2	0	-6	-2
CCOc1ccc(-c2c(C(=O)N/N=C/c3cccs3)nnn2-c2nonc2N)cc1	4	1	-1	4	61*	0	4	-5
O=C(c1ccc(-c2ccc(Cl)cc2)o1)N1CCN(S(=O)(=O)c2cccs2)CC1	-9	2	32	4	2	-3	nt	nt
COCCn1nnnc1C(C(C)C)N(Cc1ccccc1)Cc1cc2cc(OC)ccc2[nH]c1=O (centres undefined)	-4	-33	-5	42	-3	2	nt	nt
Cc1cccc(-n2c(C)cc(/C=C3/C(=N)N4C(c5ccccc5)=CSC4=NC3=O)c2C)c1	0	-25	34	-8	55*	-2	-8	1
Cc1nn(-c2cc(N3CCCC3)ccc2[N+](=O)[O-])c(=O)c2ccccc12	-1	-1	0	20	10	-2	nt	nt
O=[N+]([O-])c1cccc(NN=Nc2ccccc2)c1	4	3	36	-5	33	0	nt	nt
O=C(CSc1nc2c([nH]c3ccccc32)c(=O)n1-c1ccc(F)cc1)NCc1ccco1	-3	3	-5	16	101*	0	-1	39
O=c1c(Cc2c(F)cccc2Cl)c(O)ccn1CCCn1ccnc1	-2	-1	-8	6	63*	-1	-3	-7
CCN(CC)c1ncnc2c1ncn2[C@H]1CN(Cc2cc(OC)c(OC)c(OC)c2)C[C@@H](CO)O1	nt	-1	-7	5	nt	-2	nt	nt
O=C(N[C@H](CO)Cc1ccccc1)[C@H]1O[C@@H](n2ccc(=O)[nH]c2=O)[C@H](O)[C@@H]1O	nt	0	-5	5	nt	5	nt	nt
O=C(O)CCC(=O)NNC(=O)c1cccc(Br)c1	-2	4	-12	11	58*	4	0	-5
COc1ccc(NC(=O)c2cc(C)nc3ccccc23)cc1S(=O)(=O)N1CCOCC1	-2	1	-6	-3	6	-1	-10	-5
COc1ccc(CN2CCN(C(=O)c3ccc(S(=O)(=O)NCc4ccco4)cc3)CC2)cc1	3	2	-4	3	27	0	3	-10
O=CNc1ccc2c3c(cccc13)-c1ccccc1-2	2	-33	-3	-6	-12	0	nt	nt
O=C(COC(=O)c1ccc(F)cc1F)c1ccc[nH]1	0	-5	-1	2	72*	1	-4	2
COc1ccc(/C=N/NC(=O)c2nnn(-c3nonc3N)c2C)cc1OC	nt	1	-11	9	nt	-3	nt	nt
Cc1sc2ncnc(NCc3ccco3)c2c1C	-2	-17	-1	-20	85*	2	-6	-1
COC(=O)[C@H](NC(=O)c1cc(-c2ccccc2)sc1N)C(C)C	nt	-4	nt	nt	nt	nt	nt	nt
CCOC(=O)N1CCN(C(=O)/C(=C/c2cccs2)NC(=O)c2ccc(OC)c(OC)c2)CC1	0	0	-3	9	60*	2	-2	-14
COC(=O)C[C@@H]1CC[C@H](NC(=O)Nc2cccc(F)c2)[C@@H](CO)O1	nt	2	nt	nt	nt	nt	nt	nt
Cc1ccc(S(=O)(=O)N2CCCCC2)cc1NC(=O)c1cc(=O)[nH]c2ccccc12	-3	-3	19	2	67*	0	3	-3
COc1cc(/C=C2/C(=O)N=C(N)N2C)cc(OC)c1OC	-1	-6	-27	2	84*	1	11	4
SMILES	NR3A LBD binder	SENP1 FRET inh	FAS-TE inh	Cardio protect	Arrestin-AP2 inh	iPSC survival up	Arr AP2 CP1	GST GSH counter
Cc1c(Cl)cccc1NC(=O)Nc1cnccn1	1	-1	-1	-2	-1	0	-6	3
COCCn1c(SCC(=O)Nc2cccc(OC)c2)nnc1-c1ccc(Cl)cc1	-1	3	-4	-7	-1	1	nt	nt
CN(C)C(=O)c1cc2c(c(-c3cccc(-c4ccccc4F)c3)n1)[C@@H](CCO)N(S(C)(=O)=O)C2	nt	1	-16	nt	nt	0	nt	nt
COc1ccc(CCN(C)C(=O)c2cc(-c3ccccc3)nc3ccc(C)cc23)cc1OC	-3	-2	4	0	67*	0	8	2
CCCn1c(=O)c(C(=O)NCCc2ccc(OC)cc2)c(O)c2ccccc21	-1	1	26	27	55*	1	0	-10
CCOC(=O)[C@]12CCC=C1N(Cc1ccco1)C(=O)[C@H](CC(=O)NCC1CCCCC1)C2	nt	-7	-5	nt	nt	0	nt	nt
CCCn1c(SC(C)C(=O)NC2CCCC(C)C2C)n[nH]c1=O (centres undefined)	nt	3	-7	4	nt	7	nt	nt
O=C(CN1CCN(C(C(=O)Nc2cc(C(F)(F)F)ccc2Cl)c2ccccc2)CC1)NC1CC1 (centres undefined)	0	-3	25	-9	35	0	nt	nt
CCOC(=O)C1=C(COC(=O)COc2cccc(C)c2C)NC(=O)NC1C (centres undefined)	-3	2	-4	2	-11	0	0	3
Cn1ccnc1SCc1cn2ccccc2n1	-3	-1	-3	16	83*	-1	3	5
CCOc1ccc(Cl)cc1-c1cc(C(=O)NCc2cc(C(F)(F)F)cc(C(F)(F)F)c2)[nH]n1	nt	-1	18	-13	nt	-2	nt	nt
NC(=O)SCC(=O)Nc1cccc(Cl)c1	-6	2	-169	7	82*	1	19	10
